# Calls of active or inactive are those of the source. The calls are words filed in the database; no cut-off is given here.
# What was measured:
# [1] = test system: Shigella dysenteriae; assay: Antibacterial activity against Shigella dysenteriae 7 NCTC 519/66 after 24 hrs by agar dilution method; type: functional; details: 7 NCTC 519/66, 24 h
# [2] = test system: Escherichia coli; assay: Antibacterial activity against Escherichia coli K-12 Row after 24 hrs by agar dilution method; type: functional
# Method in brief: (§1)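 Agar dilution MIC. Compound dissolved in sterile 0.2% DMSO, diluted in distilled water and mixed into molten nutrient agar (pH 7.2–7.4) at 5, 10, 25, 50; plate with 0.2% DMSO as control. Gram-positives grown 18 h in nutrient broth, Gram-negatives in peptone water. Stationary-phase suspension set to 0.5 McFarland, diluted 1:100, spot-inoculated at about 10^5 CFU per loopful. Plates held 24 h at 37 °C (up to 72 h if needed). MIC is the lowest level with no growth.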
# [3] = test system: Vibrio cholerae; assay: Antibacterial activity against Vibrio cholerae 569B after 24 hrs by agar dilution method; type: functional
# [4] = Down regulation of TNFalpha release Leishmania donovani MHOM/IN/1983/AG83 infected interferon gamma-stimulated golden Syrian hamster peritoneal macrophages; type: functional, cell-based; details: Mesocricetus auratus; Macrophage
# [5] = test system: Salmonella typhimurium; assay: Antibacterial activity against Salmonella Typhimurium NCTC 74 at 50 ug/ml after 24 hrs by agar dilution method; type: functional, Salmonella enterica subsp. enterica serovar Typhimurium; details: Salmonella enterica, NCTC 74, 24 h; method in brief: as §1
# [6] = test system: Staphylococcus aureus; assay: Antibacterial activity against Staphylococcus aureus ML145 at 5 ug/ml after 24 hrs by agar dilution method; type: functional; details: ML145, 24 h; method in brief: as §1
# [7] = test system: Bacillus licheniformis; assay: Antibacterial activity against […] Bacillus licheniformis NCTC 10341 at 25 ug/ml after 24 hrs by agar dilution method; type: functional, organism-based; method in brief: as §1
# [8] = test system: Staphylococcus aureus; assay: Antibacterial activity against Staphylococcus aureus ML6 at 5 ug/ml after 24 hrs by agar dilution method; type: functional, organism-based; method in brief: as §1
# [9] = Toxicity against golden Syrian hamster peritoneal macrophages; type: cell-based, Mesocricetus auratus; details: macrophage
# [10] = test system: Leishmania donovani; assay: Antileishmanial activity against Leishmania donovani MHOM/IN/1983/AG83 promastigotes assessed as induction of vacuolization at 11.5 ug/ml after 2 hrs by transmission electron microscopy; type: functional, organism-based
# Method in brief: (§2)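 Log-phase promastigotes, grown at 22 °C in M199 with 10% FBS, were exposed for 2 h to the compound; controls received 0.1% DMSO alone. Cells were then sectioned, stained on copper grids with uranyl acetate and lead acetate for 10-15 min each, and examined by TEM for ultrastructural changes.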
# [11] = test system: Leishmania donovani; assay: Antileishmanial activity against Leishmania donovani MHOM/IN/1983/AG83 promastigotes infected BALB/c mouse assessed as spleen weight at 5.5 mg/kg, ip administered two times per week for 4 weeks; type: functional; details: route intraperitoneal
# Method in brief: (§3)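 BALB/c mice (4-6 weeks) were infected iv with 2 × 10^7 freshly transformed promastigotes. One month later, groups were dosed ip in 0.2% Tween 80 in PBS (0.02 M), twice weekly for one month (8 doses); controls got vehicle only. Mice were killed one month post-treatment and spleen and liver were weighed. Parasite load came from Giemsa impression smears as organ weight (mg) × amastigotes per cell nucleus × 2 × 10^5. Values are mean ± S.E. of 5 mice; unpaired t-test.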
# [12] = test system: Leishmania donovani; assay: Antileishmanial activity against Leishmania donovani MHOM/IN/1983/AG83 promastigotes assessed as induction of kinetoplast enlargement at 2 ug/ml after 2 hrs by transmission electron microscopy; type: functional, organism-based; method in brief: as §2
# [13] = test system: Staphylococcus aureus; assay: Antibacterial activity against Staphylococcus aureus ML6 at 50 ug/ml after 24 hrs by agar dilution method; type: functional; details: ML6, 24 h; method in brief: as §1
# [14] = test system: Vibrio cholerae; assay: Antibacterial activity against Vibrio cholerae 569B at 50 ug/ml after 24 hrs by agar dilution method; type: functional
# [15] = test system: Shigella dysenteriae; assay: Antibacterial activity against Shigella dysenteriae 7 NCTC 519/66 at 10 ug/ml after 24 hrs by agar dilution method; type: functional; details: 7 NCTC 519/66, 24 h
# [16] = test system: Vibrio cholerae; assay: Antibacterial activity against Vibrio cholerae 582 at 25 ug/ml after 24 hrs by agar dilution method; type: functional; details: Vibrio cholerae, 582, 24 h
# [17] = test system: Leishmania donovani; assay: Antileishmanial activity against Leishmania donovani MHOM/IN/1983/AG83 promastigotes assessed as induction of kinetoplast enlargement at 11.5 ug/ml after 2 hrs by transmission electron microscopy; type: functional, organism-based
# [18] = test system: Staphylococcus aureus; assay: Antibacterial activity against Staphylococcus aureus ML145 ug/ml after 24 hrs by agar dilution method; type: functional; details: ML145, 24 h; method in brief: as §1
# [19] = test system: Staphylococcus aureus; assay: Antibacterial activity against Staphylococcus aureus ML145 at 25 ug/ml after 24 hrs by agar dilution method; type: functional; details: ML145, 24 h; method in brief: as §1
# [20] = test system: Vibrio cholerae; assay: Antibacterial activity against Vibrio cholerae 569B at 5 ug/ml after 24 hrs by agar dilution method; type: functional, organism-based
# [21] = test system: Escherichia coli; assay: Antibacterial activity against Escherichia coli K-12 Row at 50 ug/ml after 24 hrs by agar dilution method; type: functional; method in brief: as §1
# [22] = test system: Vibrio cholerae; assay: Antibacterial activity against Vibrio cholerae 582 at 50 ug/ml after 24 hrs by agar dilution method; type: functional; details: Vibrio cholerae, 582, 24 h
# [23] = Down regulation of IL6 release Leishmania donovani MHOM/IN/1983/AG83 infected bacterial liposaccharide-stimulated golden Syrian hamster peritoneal macrophages; type: functional, cell-based; details: Mesocricetus auratus; Macrophage
# [24] = test system: Macrophage; assay: Induction of nitric oxide production in Leishmania donovani MHOM/IN/1983/AG83 infected golden Syrian hamster peritoneal macrophages; type: functional, cell-based; details: Mesocricetus auratus
# [25] = test system: Proteus mirabilis; assay: Antibacterial activity against Proteus mirabilis 7 after 24 hrs by agar dilution method; type: functional; details: Proteus mirabilis, 7, 24 h; method in brief: as §1
# [26] = test system: Salmonella typhimurium; assay: Antibacterial activity against Salmonella Typhimurium NCTC 74 at 10 ug/ml after 24 hrs by agar dilution method; type: functional, organism-based; details: Salmonella enterica subsp. enterica serovar Typhimurium; method in brief: as §1
# [27] = test system: Leishmania donovani; assay: Antileishmanial activity against Leishmania donovani MHOM/IN/1983/AG83 promastigotes infected BALB/c mouse assessed as reduction in spleen parasite burden at 5.5 mg/kg, ip administered two times per week for 4 weeks relative to control; type: functional; parameters: scale not given: the % may be the effect or the level left; details: route intraperitoneal; method in brief: as §3
# [28] = test system: Mus musculus; assay: Toxicity in BALB/c mouse assessed as effect on serum glutamate oxaloacetate transaminase levels at 5.5 mg/kg, ip administered two times per week for 4 weeks; type: organism-based; parameters: dose 5.5 mg/kg, route intraperitoneal; details: in vivo, 672 h
# Method in brief: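 Normal BALB/c mice were dosed ip twice per week for 4 weeks. Blood was collected one month after treatment, and serum SGPT and SGOT (IU/l) and blood urea (mg/dl) were measured with commercial kits and compared with untreated normal mice.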
# [29] = test system: Shigella dysenteriae; assay: Antibacterial activity against Shigella dysenteriae 6 NCTC 100/54 at 25 ug/ml after 24 hrs by agar dilution method; type: functional, organism-based
# [30] = test system: Shigella dysenteriae; assay: Antibacterial activity against Shigella dysenteriae 6 NCTC 100/54 at 50 ug/ml after 24 hrs by agar dilution method; type: functional; details: 6 NCTC 100/54, 24 h
# [31] = test system: Leishmania donovani; assay: Antileishmanial activity against Leishmania donovani MHOM/IN/1983/AG83 promastigotes after 4 hrs by MTT assay; type: functional, organism-based; details: MHOM/IN/1983/AG83, 4 h
# Method in brief: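 AG83 promastigotes kept at 22 °C in M199 + 10% FBS. Log-phase cells (2×10^6/ml) exposed 2 h at 22 °C to 1, 3, 5, 7, 10, 15 compound; DMSO at 0.1% final. Cells washed with PBS, incubated 4 h at 22 °C with MTT (2 mg/ml). Formazan dissolved in DMSO and read at 570 nm; % lysis computed, IC50 by linear regression.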
# [32] = test system: Pseudomonas aeruginosa; assay: Antibacterial activity against Pseudomonas aeruginosa ATCC 27853 at 50 ug/ml after 24 hrs by agar dilution method; type: functional; details: ATCC 27853, 24 h; method in brief: as §1
compound,measurement,setting,value
Clc1ccc(OCOc2ccc(Cl)c3cccnc23)c2ncccc12,MIC,[1],10 µg/mL
same,MIC,[2],50 µg/mL
same,MIC,[3],25 µg/mL
same,Activity,[4],Active
same,inhibition at 50 µg/mL,[5],100%
same,inhibition at 5 µg/mL,[6],100%
same,Activity,[7],inactive
same,Activity,[8],inactive
same,Activity,[9],> 80 µg/mL
same,Activity,[10],Active
same,Activity,[11],175 mg
same,Activity,[12],Active
same,inhibition at 50 µg/mL,[13],100%
same,inhibition at 50 µg/mL,[14],100%
same,inhibition at 10 µg/mL,[15],100%
same,inhibition at 25 µg/mL,[16],100%
same,Activity,[17],Active
same,MIC,[18],5 µg/mL
same,inhibition at 25 µg/mL,[19],100%
same,Activity,[20],inactive
same,inhibition at 50 µg/mL,[21],100%
same,inhibition at 50 µg/mL,[22],100%
same,Activity,[23],Active
same,Activity,[24],Active
same,MIC,[25],50 µg/mL
same,Activity,[26],inactive
same,Activity,[27],75%
same,Activity,[28],Non-toxic
same,Activity,[29],inactive
same,inhibition at 50 µg/mL,[30],100%
same,IC50,[31],2 µg/mL
same,inhibition at 50 µg/mL,[32],100%

# Reference: ChEMBL document CHEMBL1153864, “Phase transfer catalyzed synthesis of bis-quinolines: antileishmanial activity in experimental visceral leishmaniasis and in vitro antibacterial evaluation” (Eur J Med Chem, 2009)
